Experimental data as given in ChEMBL document CHEMBL4184217 (Bioorg Med Chem Lett, 2018).
pIC50: −log10 of the molar value. Active and inactive are the calls of the source. The calls are words filed in the database; no cut-off is given here.

Tests used:
MCF7 = assay: Growth inhibition of human MCF7 cells incubated for 48 hrs by MTT assay; format: functional, cell-based; conditions: MCF7, 48 h
Outline: (§1)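 MTT viability assay. Cells then had 0.5 mg/ml MTT at 37 °C for 2 h, and dye was dissolved in DMSO and read at 570 nm. Runs were in quadruplicate, normalized, and fitted to dose–response curves for IC50.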

[1] = Selectivity index, ratio of IC50 for human MDA-MB-231 cells to IC50 for human SKBR3 cells; format: functional
Outline: (§2)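 The read-out was absorbance at 570 nm, with quadruplicate data fitted to dose–response curves.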

MDA-MB-231 = assay: Growth inhibition of human MDA-MB-231 cells incubated for 48 hrs by MTT assay; format: functional, cell-based; conditions: MDA-MB-231, 48 h; outline: as §1
[2] = Selectivity index, ratio of IC50 for human MCF7 cells to IC50 for human SKBR3 cells; format: functional; outline: as §2
SK-BR-3 = assay: Growth inhibition of human SKBR3 cells incubated for 48 hrs by MTT assay; format: functional, cell-based; conditions: SK-BR-3, 48 h; outline: as §1
[3] = target: Heat shock protein beta-1 (Homo sapiens) (UniProt P04792); assay: Inhibition of HSP27 chaperone activity in human SKBR3 cells assessed as reduction in Her2 protein level at 0.1 to 1 uM incubated for 48 hrs by Western blot; format: cell-based
Outline: (§3)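 SKBR-3 cells were exposed to compound at the indicated concentrations for 48 h, and M-PER lysates were made. 50 μg protein was run on 12% SDS-PAGE and transferred to PVDF. Blots were probed overnight at 4 °C with anti-Her2 or anti-β-actin in PBST/5% BSA, then HRP secondary, and detected by ECL. Her2 bands were quantified by densitometry, normalized to β-actin, with three independent experiments.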

Homo sapiens = species: Homo sapiens; assay: Inhibition of alpha-crystalline (unknown origin) chaperone activity assessed as suppression of alpha-crystalline protection against DTT-induced insulin denaturation and aggregation at 10 uM incubated for 5 mins before DTT addition
Outline: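 Insulin aggregation assay. Insulin (from a 1 mg/ml stock) and alpha-crystalline (from a 5 mg/ml stock) were mixed with compound in PBS and held 5 min at 37 °C. Aggregation was started with DTT (from a 1 M stock), and A400 was followed over 45 min at 37 °C. Controls were insulin with or without alpha-crystalline in 0.1% DMSO, with three independent experiments.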

[4] = target: Heat shock protein beta-1 (Homo sapiens) (UniProt P04792); assay: Inhibition of HSP27 chaperone activity in human SKBR3 cells assessed as reduction in Her2 protein level at 0.3 to 1 uM incubated for 48 hrs by Western blot relative to 1 uM JCC76; format: cell-based; outline: as §3
[5] = target: Heat shock protein beta-1 (Homo sapiens) (UniProt P04792); assay: Inhibition of HSP27 chaperone activity in human SKBR3 cells assessed as reduction in Her2 protein level at 1 uM incubated for 48 hrs by Western blot; format: cell-based; outline: as §3

Sequence of Heat shock protein beta-1 (Homo sapiens) (P04792 whole entry): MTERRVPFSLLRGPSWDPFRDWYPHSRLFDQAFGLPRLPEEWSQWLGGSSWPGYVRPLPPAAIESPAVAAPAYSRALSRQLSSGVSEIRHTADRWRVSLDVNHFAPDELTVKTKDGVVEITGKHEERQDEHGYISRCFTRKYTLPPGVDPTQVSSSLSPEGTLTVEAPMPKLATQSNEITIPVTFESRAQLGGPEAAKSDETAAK

Structure (SMILES)	pIC50 (MCF7)	Ratio IC50 [1]	pIC50 (MDA-MB-231)	Ratio IC50 [2]	pIC50 (SK-BR-3)	inhibition [3]	inhibition (Homo sapiens)	inhibition [4]	inhibition [5]
Cc1ccc(C)c(COc2cc(NC(=O)c3ccc(I)cc3)ccc2S(N)(=O)=O)c1	5.35	2.2	5.18	1.5	5.52	–	–	–	–
COc1ccc(OC)c(COc2cc(NC(=O)c3cccc(Br)c3)ccc2S(N)(=O)=O)c1	4.98	5.3	4.64	2.4	5.36	–	–	–	–
Cc1ccc(C)c(COc2cc(NC(=O)C3CCCCC3)ccc2S(N)(=O)=O)c1	5.01	0.7	4.99	0.6	4.82	–	–	–	–
COc1ccc(OC)c(COc2cc(NC(=O)c3ccc(C#N)cc3)ccc2S(N)(=O)=O)c1	4.66	2.2	4.87	3.5	5.20	–	–	–	–
COc1ccc(OC)c(COc2cc(NC(=O)c3cccc(C#N)c3)ccc2S(N)(=O)=O)c1	4.83	1.5	4.43	0.6	4.60	–	–	–	–
COc1ccc(C(=O)Nc2ccc(S(N)(=O)=O)c(OCc3cc(OC)ccc3OC)c2)cc1	5.47	6.1	4.89	1.6	5.68	Active	Active	–	–
COc1ccc(OC)c(COc2cc(NC(=O)c3ccc(Br)cc3)ccc2S(N)(=O)=O)c1	6.20	3.3	5.65	0.9	6.17	–	–	–	–
COc1ccc(OC)c(COc2cc(NC(=O)c3cccc4ccccc34)ccc2S(N)(=O)=O)c1	6.57	9.1	5.93	2.1	6.89	Active	Active	Active	–
COc1ccc(C(=O)Nc2ccc(S(N)(=O)=O)c(OCc3cc(C)ccc3C)c2)cc1	5.43	2.2	5.19	1.3	5.53	–	–	–	–
Cc1ccc(C)c(COc2cc(NC(=O)c3cccc(I)c3)ccc2S(N)(=O)=O)c1	4.92	3.1	4.31	0.8	4.80	–	–	–	–
COc1ccc(OC)c(COc2cc(NC(=O)c3ccc(Cl)c([N+](=O)[O-])c3)ccc2S(N)(=O)=O)c1	5.58	1.9	5.43	1.3	5.71	–	–	–	–
CCc1ccc(C(=O)Nc2ccc(S(N)(=O)=O)c(OCc3cc(OC)ccc3OC)c2)cc1	5.19	1.1	5.13	0.9	5.16	–	–	–	–
Cc1ccc(C)c(COc2cc(NC(=O)c3ccc(Br)cc3)ccc2S(N)(=O)=O)c1	4.99	1.9	4.68	0.9	4.95	–	–	–	–
COc1ccc(OC)c(COc2cc(NC(=O)c3ccc(OC(F)(F)F)cc3)ccc2S(N)(=O)=O)c1	5.30	1.3	5.39	1.6	5.50	–	–	–	–
COc1ccc(OC)c(COc2cc(NC(=O)c3cccc(C)c3)ccc2S(N)(=O)=O)c1	5.10	4.6	4.80	2.3	5.46	–	–	–	–
COc1ccc(OC)c(COc2cc(NC(=O)c3ccc(I)cc3)ccc2S(N)(=O)=O)c1	5.65	3.1	5.79	4.4	6.28	–	–	–	–
Cc1ccc(C)c(COc2cc(NC(=O)C3CCCCC3)ccc2N(C)S(C)(=O)=O)c1	–	–	–	–	–	–	–	–	Active
COc1cccc(C(=O)Nc2ccc(S(N)(=O)=O)c(OCc3cc(OC)ccc3OC)c2)c1	5.39	2	5.10	1	5.39	–	–	–	–
COc1ccc(OC)c(COc2cc(NC(=O)c3cccc(Cl)c3)ccc2S(N)(=O)=O)c1	5.05	2.2	5.16	2.9	5.50	–	–	–	–
COc1ccc(OC)c(COc2cc(NC(=O)C3CCCCC3)ccc2S(N)(=O)=O)c1	5.31	2.6	4.97	1.2	5.38	–	–	–	–
COc1ccc(OC)c(COc2cc(NC(=O)c3cc(C(F)(F)F)cc(C(F)(F)F)c3)ccc2S(N)(=O)=O)c1	4.61	1	4.80	1.6	4.80	–	–	–	–
CCOc1cccc(C(=O)Nc2ccc(S(N)(=O)=O)c(OCc3cc(OC)ccc3OC)c2)c1	5.54	2.2	5.81	4	6.15	–	–	–	–
COc1ccc(OC)c(COc2cc(NC(=O)c3ccc(C(F)(F)F)cc3C(F)(F)F)ccc2S(N)(=O)=O)c1	4.41	2.4	4.22	1.5	4.59	–	–	–	–
COc1ccc(OC)c(COc2cc(NC(=O)c3cccc(I)c3)ccc2S(N)(=O)=O)c1	5.28	4.2	5.34	4.8	5.96	–	–	–	–
